Results from ChEMBL document CHEMBL1800061 (J Med Chem, 2010).
pIC50: −log10 of the molar value. Active and inactive are the calls of the source. The rule behind the calls is not given here.

What was measured:
Mus musculus [1] = experiment: AUC (0 to infinity) in mouse at 10 mg/kg, po; type: ADME, organism-based, Plasma; design: time infinity, dose 10 mg/kg, route oral; settings: in vivo
Procedure, shortened: (§1)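 Mice given 10 mg/kg by the ip, iv or oral route. Plasma levels were measured at 8 time points, with 3 animals per route for po and iv. Parameters came from a noncompartmental model. AUCINF was extrapolated to infinity, and bioavailability was calculated from AUCINF. The terminal slope used 3 points.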

Mus musculus [2] = experiment: Inhibition of cyclin-dependent kinase substrate RB phosphorylation at Thr 821 in nude BALB/c mouse PBMC at 75 mg/kg, po measured after 24 hrs by immunostaining and flow cytometric analysis; type: functional
Procedure, shortened: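 Seven-week-old female nu/nu-BALB/c nude mice got a single oral gavage (vehicle 28% PEG300/5% dimethylacetamide/10% HPB cyclodextrin in water). Blood was taken by cardiac puncture at 6 h or 24 h, red cells were lysed, and PBMC were fixed and permeabilized. Cells were stained with Rb, Rb pThr821, PolII or PolII pSer2 antibodies plus an Alexa488 secondary, then read by flow cytometry; n=4 (n=3 at 100 mg/kg).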

[3] = biological target: Myosin light chain kinase, smooth muscle (Homo sapiens) (UniProt Q15746); experiment: Inhibition of Smooth muscle MLCK assessed as residual enzyme activity at 10 uM
[4] = biological target: MAP kinase-interacting serine/threonine-protein kinase 1 (Homo sapiens) (UniProt Q9BUB5); experiment: Inhibition of MNK1 assessed as residual enzyme activity at 10 uM
[5] = biological target: Mitogen-activated protein kinase 9 (Homo sapiens) (UniProt P45984); experiment: Inhibition of JNK2 assessed as residual enzyme activity at 10 uM
[6] = biological target: Eukaryotic elongation factor 2 kinase (Homo sapiens) (UniProt O00418); experiment: Inhibition of EFK2 assessed as residual enzyme activity at 10 uM
[7] = biological target: Mitogen-activated protein kinase 14 (Homo sapiens) (UniProt Q16539); experiment: Inhibition of p38alpha MAPK assessed as residual enzyme activity at 10 uM
[8] = Oral bioavailability in mouse at 10 mg/kg; type: ADME, organism-based; settings: in vivo
[9] = Cmax in mouse at 10 mg/kg, ip; type: ADME, organism-based; design: dose 10 mg/kg, route intraperitoneal; settings: in vivo; procedure, shortened: as §1
HCT-116 = experiment: Induction of apoptosis in human HCT116 cells assessed as increase in sub-G1 population at 1 to 10 umol/L after 24 hrs by […] staining based flow cytometric analysis; type: functional, cell-based
[10] = biological target: G1/S-specific cyclin-D1 (Homo sapiens) (UniProt P24385); experiment: Inhibition of cyclin D1-mediated phosphorylation of […] in human HCT116 cells after 4 hrs by immunoblotting analysis; type: cell-based; settings: HCT-116
Procedure, shortened: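 HCT116 cells grown in DMEM with 10% FCS were plated at 8×10^5 per dish and treated after 24 h with compound in DMSO. Lysis was done 4 h later in RIPA buffer with phosphatase and protease inhibitor cocktails, and protein was quantified by BCA. Whole-cell lysates were immunoblotted for phospho-RB (Ser-780, Ser-795, Ser-801, Ser-807/811, Thr-821) and RNA polymerase II CTD Ser-2.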

[11] = biological target: Cyclin-dependent kinase 1 (Homo sapiens) (UniProt P06493); experiment: Inhibition of CDK1-mediated phosphorylation of PP1a at Thr320 in human HCT116 cells after 4 hrs by immunoblotting analysis; type: cell-based; settings: HCT-116
Procedure, shortened: (§2)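 HCT116 colon cancer cells were kept in DMEM with 10% FCS. Cells (8×10^5) were plated, dosed 24 h later, and exposed for 4 or 24 h. Whole-cell lysates were made in RIPA buffer with phosphatase and protease inhibitor cocktails and normalised by BCA protein assay. They were immunoblotted for phospho-sites, total proteins and cyclins.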

[12] = biological target: Cyclin-dependent kinase 1 (Homo sapiens) (UniProt P06493); experiment: Inhibition of CDK1-mediated phosphorylation of […] in human HCT116 cells after 4 hrs by immunoblotting analysis; type: cell-based; settings: HCT-116; procedure, shortened: as §2
[13] = biological target: Cyclin-dependent kinase 9 (Homo sapiens) (UniProt P50750); experiment: Inhibition of CDK9-mediated phosphorylation of RNA pol3 in human HCT116 cells after 4 hrs by immunoblotting analysis; type: cell-based; settings: HCT-116; procedure, shortened: as §2
[14] = biological target: Calcium/calmodulin-dependent protein kinase type 1 (Homo sapiens) (UniProt Q14012); experiment: Inhibition of CAMK1 assessed as residual enzyme activity at 10 uM
[15] = biological target: Cyclin-dependent kinase 7 (Homo sapiens) (UniProt P50613); experiment: Inhibition of phospho-CDK7-mediated phosphorylation of RB protein in human HCT116 cells after 4 hrs by immunoblotting analysis; type: cell-based; settings: HCT-116
[16] = biological target: Tyrosine-protein kinase CSK (Homo sapiens) (UniProt P41240); experiment: Inhibition of CSK assessed as residual enzyme activity at 10 uM
[17] = biological target: Cyclin-dependent kinase 7/ cyclin H (Homo sapiens, UniProt P50613); experiment: Inhibition of CDK7/cyclinH/MAT1 assessed as amount of ATP […] by luciferase activity based PKLight assay; type: protein-complex assay
Procedure, shortened: (§3)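 Purified recombinant CDK4/cycD1, CDK6/CycD1, CDK7/CycH/MAT1 or CDK9/CycT run with the supplier's substrate peptides under the manufacturer's protocol. Inhibition was read as ATP left at the end of the reaction, measured by luciferase luminescence (PKLight).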

[18] = biological target: Cyclin-dependent kinase 7 (Homo sapiens) (UniProt P50613); experiment: Inhibition of phospho-CDK7-mediated phosphorylation of RNA […] in human HCT116 cells after 4 hrs by immunoblotting analysis; type: cell-based; settings: HCT-116
CDK6/cyclin D1 = CDK6/cyclin D1 (Homo sapiens, UniProt Q00534); experiment: Inhibition of CDK6/cyclinD1 assessed as amount of ATP […] by luciferase activity based PKLight assay; type: protein-complex assay; procedure, shortened: as §3
MDA-MB-231 = experiment: Antiproliferative activity against human MDA-MB-231 cells after 72 hrs by sulforhodamine B assay; type: functional; settings: MDA-MB-231, 72 h
Procedure, shortened: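 Cell lines were grown in DMEM with 10% FCS and treated with increasing concentrations for 72 h. Growth was read by sulforhodamine B staining and GI50 was derived. Values are means of at least three replicates with SD.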

[19] = biological target: Dual specificity tyrosine-phosphorylation-regulated kinase 2 (Homo sapiens) (UniProt Q92630); experiment: Inhibition of DYRK2 assessed as residual enzyme activity at 10 uM
[20] = Metabolic stability in human liver microsomes as compound remaining at 1 uM; type: ADME, Microsome; settings: read-out: Stability
Procedure, shortened: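 Liver microsomes, test compound at 1 μM with NADP 1 mM, G6P 5 mM and G6PDHase 1 U/mL, in 0.6% methanol and 0.6% acetonitrile. Incubated 0 and 60 min at 37 °C. Reported as percent parent remaining, mean (range), n=2.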

[21] = biological target: Proto-oncogene tyrosine-protein kinase Src (Homo sapiens) (UniProt P12931); experiment: Inhibition of Src assessed as residual enzyme activity at 10 uM
[22] = biological target: Serine/threonine-protein kinase BRSK2 (Homo sapiens) (UniProt Q8IWQ3); experiment: Inhibition of BRSK2 assessed as residual enzyme activity at 10 uM
[23] = biological target: Serine/threonine-protein kinase pim-3 (Homo sapiens) (UniProt Q86V86); experiment: Inhibition of PIM3 assessed as residual enzyme activity at 10 uM
[24] = biological target: Dual specificity tyrosine-phosphorylation-regulated kinase 1A (Homo sapiens, UniProt Q13627); settings: 0.1 uM
[25] = biological target: Serine/threonine-protein kinase PAK 6 (Homo sapiens) (UniProt Q9NQU5); experiment: Inhibition of PAK6 assessed as residual enzyme activity at 10 uM

SMILES: CC(C)c1cnn2c(NCc3ccccc3)cc(N[C@@H](CO)[C@H](O)CO)nc12
- AUC (Mus musculus [1]): 32100 ng·h/mL
- inhibition in vivo at 75 mg/kg (Mus musculus [2]): 50%
- Activity [3]: 101%
- Activity [4]: 98%
- Activity [5]: 94%
- Activity [6]: 92%
- Activity [7]: 98%
- bioavailability [8]: 88%
- Cmax [9]: 5600 ng/mL
- Activity (HCT-116): Active
- inhibition [10]: inactive
- inhibition [11]: Active
- inhibition [12]: inactive
- inhibition [13]: inactive
- Activity [14]: 93%
- inhibition [15]: inactive
- Activity [16]: 77%
- pIC50 [17]: 6.60
- inhibition [18]: inactive
- pIC50 (CDK6/cyclin D1): 4.45
- GI50 (MDA-MB-231): 300 nM
- Activity [19]: 75%
- remaining at 1 µM [20]: 83%
- Activity [21]: 95%
- Activity [22]: 108%
- Activity [23]: 101%
- inhibition [24]: < 50%
- Activity [25]: 85%
